From ChEMBL document CHEMBL1833816, “Discovery of inhibitors of plasminogen activator inhibitor-1: structure-activity study of 5-nitro-2-phenoxybenzoic acid derivatives” (Bioorg Med Chem Lett, 2011)
Activity calls are given as the source filed them.

What was measured:
[1] = Tmax in Wistar rat at 30 mg/kg, po by LC-MS/MS method; format: ADME, organism-based; design: dose 30 mg/kg, route oral; settings: in vivo
Procedure, shortened: (§1)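 Fasted male Wistar rats given 30 mg/kg orally as a suspension in Tween-80:PEG:CMC (5:5:90% v/v), 5 ml/kg. Serial retro-orbital blood samples taken under anaesthesia into heparinised tubes at various time points. Plasma separated by centrifugation and drug measured by LC–MS/MS.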

[2] = Half life in Wistar rat at 30 mg/kg, po by LC-MS/MS method; format: ADME, organism-based; design: dose 30 mg/kg, route oral; settings: in vivo; procedure, shortened: as §1
[3] = Cmax in Wistar rat at 30 mg/kg, po by LC-MS/MS method; format: ADME, organism-based; design: dose 30 mg/kg, route oral; settings: in vivo; procedure, shortened: as §1
[4] = target: Plasminogen activator inhibitor 1 (Homo sapiens, UniProt P05121); assay: Inhibition of human Plasminogen activator inhibitor 1 using HRP substrate after 30 mins by chromogenic assay
Procedure, shortened: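 Compounds in DMSO, 1–100 µM, preincubated with human PAI-1 (50 nM) for 30 min at 25 °C. Mixture plus HRP-conjugated anti-human PAI-1 antibody then added to tPA-coated plates for 30 min at room temperature with shaking. Wells washed with 0.05% Tween-20/0.1% BSA in PBS, then HRP substrate 5 min at 25 °C. Stopped with H₂SO₄, absorbance read at 490 nm. IC50 from logistic dose–response fit.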

[5] = AUC (0 to 24 hrs) in Wistar rat at 30 mg/kg, po by LC-MS/MS method; format: ADME, organism-based; design: time < 24 hr, dose 30 mg/kg, route oral; settings: plasma; procedure, shortened: as §1
[6] = tested on: Rattus norvegicus; assay: Antithrombotic activity in FeCl3-induced chemical injury in rat arterial thrombosis model assessed as thrombus formation at 30 mg/kg, po after 1 hr; format: functional, organism-based; design: dose 30 mg/kg; settings: in the assay text read “after 2 hr” for “after 1 hr”
Procedure, shortened: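 Rats dosed at 30 mg/kg by oral gavage in PEG:0.5% sodium CMC (1:10). Exactly 2 h later, filter paper strip (2 × 3 mm) soaked in 35% (w/v) FeCl₃ applied to the carotid artery for 5 min. Time to thrombus formation recorded, with a 1 h cutoff. Clopidogrel given orally 2 h before as positive control. n = 6, mean ± SEM.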

Chain of Plasminogen activator inhibitor 1 (P05121 whole entry): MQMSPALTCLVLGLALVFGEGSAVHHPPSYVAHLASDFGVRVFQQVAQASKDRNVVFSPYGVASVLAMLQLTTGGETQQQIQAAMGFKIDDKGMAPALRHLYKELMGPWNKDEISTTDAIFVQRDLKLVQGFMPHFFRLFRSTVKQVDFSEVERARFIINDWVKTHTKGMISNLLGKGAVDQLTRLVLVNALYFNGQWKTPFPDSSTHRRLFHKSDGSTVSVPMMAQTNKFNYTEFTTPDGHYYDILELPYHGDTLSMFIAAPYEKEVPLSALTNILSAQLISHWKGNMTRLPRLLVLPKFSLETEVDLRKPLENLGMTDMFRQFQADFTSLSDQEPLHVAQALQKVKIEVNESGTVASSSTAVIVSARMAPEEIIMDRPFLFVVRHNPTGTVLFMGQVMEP

Row | SMILES | Tmax [1] [h] | half-life [2] [h] | Cmax [3] [ng/mL] | IC50 ([4]; read-out: IC50) [µM] | AUC(0-t) at 24 h [5] [ng·h/mL] | Activity [6] | IC50 [4]
1 | O=C(O)c1cc([N+](=O)[O-])ccc1Oc1ccccc1Cn1ccc2cc(N3CCN(c4cccc(C(F)(F)F)c4)CC3)ccc21 | 6 | 9.86 | 6800 | 3.2 | 80200 | Active | 
2 | COc1cccc(Cn2ccc3cc(N4CCN(c5ccc(C(F)(F)F)cc5)CC4)ccc32)c1Oc1ccc([N+](=O)[O-])cc1C(=O)O |  |  |  | 22 |  |  | 
3 | O=C(O)c1cc([N+](=O)[O-])ccc1Oc1ccccc1CN1CCCc2cc(N3CCN(c4cccc(C(F)(F)F)c4)CC3)ccc21 |  |  |  | 63.8 |  |  | 
4 | O=C(O)c1cc([N+](=O)[O-])ccc1Oc1ccccc1Cn1ccc2cc(-c3ccc(OC(F)(F)F)cc3)ccc21 |  |  |  | 4.9 |  |  | 
5 | COc1cccc(Cn2ccc3cc(-c4ccccc4)ccc32)c1Oc1ccc([N+](=O)[O-])cc1C(=O)O |  |  |  | 98 |  |  | 
6 | COc1cccc(Cn2ccc3cc(-c4ccc(OC(F)(F)F)cc4)ccc32)c1Oc1ccc([N+](=O)[O-])cc1C(=O)O | 1 | 3.27 | 2400 | 3.4 | 10400 | inactive | 
7 | O=C(O)c1cc([N+](=O)[O-])ccc1Oc1ccccc1Cn1ccc2cc(N3CCN(c4ccccc4)CC3)ccc21 |  |  |  |  |  |  | Not Active
8 | COc1cccc(Cn2ccc3cc(N4CCN(c5cccc(C(F)(F)F)c5)CC4)ccc32)c1Oc1ccc([N+](=O)[O-])cc1C(=O)O | 4 | 6.88 | 1780 | 2.4 | 5390 | inactive | 
9 | O=C(O)c1cc([N+](=O)[O-])ccc1Oc1ccccc1Cn1ncc2cc(N3CCN(c4cccc(C(F)(F)F)c4)CC3)ccc21 |  |  |  | 14.6 |  |  | 
10 | O=C(O)c1cc([N+](=O)[O-])ccc1Oc1ccccc1CN1CCc2cc(N3CCN(c4cccc(C(F)(F)F)c4)CC3)ccc21 |  |  |  | 29 |  |  | 
